Consider 99 compounds from ChEMBL document CHEMBL4513216, “Probing the Open Global Health Chemical Diversity Library for Multistage-Active Starting Points for Next-Generation Antimalarials” (ACS Infect Dis, 2020).

This data set in a line: Toxicity liver stage against HepG2, at 10uM. Conditions: human, HepG2-A16-CD81EGFP cells; read-out: INHIBITION
The format is cell-based. More on the design: test concentration 10 uM, cell line HepG2-A16-CD81EGFP. Put shortly: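 Uninfected HepG2-A16-CD81EGFP cells, 3 × 10^3 per well, 1536-well, plated on prespotted compound at 10 μM final, parasite-free screening media added to match infected plates; puromycin 10 μM positive, DMSO 0.5% negative; run in parallel with 48 h PbLuc assay at 37 °C, 5% CO2; viability by CellTiter-Glo luminescence, normalized to controls.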
`CCc1ncc2c(n1)CN(C(C)C(=O)Nc1ccc(Cl)cn1)CC2` (centres undefined): the cytotoxicity at 10 µM was -0.915%.

Consider `CCc1nc(CC)n(CC(=O)N(CC)CC)n1`, for which the cytotoxicity at 10 µM came to 3.1%. In the case of `Cn1ccc2c(-c3cc(N4CCOCC4)ncn3)ccnc21`, the cytotoxicity at 10 µM was 2.64%. Next, `COCCN1C[C@@H]2CC[C@H]1CN(Cc1ccc3ccccc3n1)C2`: -11.3%; `COc1ccc(C[C@H]2CNCC[C@H]2OC)cc1`: 1.76%.

On to `COc1cc(Cl)c(C)cc1NC(=O)CCNc1ccc(C#N)cn1`, for which the cytotoxicity at 10 µM stood at 0.423%. On to `Cc1nccc(C2CCCCN2Cc2ccc(F)cc2)n1` (centres undefined), for which the cytotoxicity at 10 µM is -6.06%. Next, `CCOc1c(Cl)cccc1NS(=O)(=O)c1cc(C)c(C(=O)O)s1`: 2.13%; `Cc1ccc(S(=O)(=O)N(CC2CCOC2)C2CC2)cc1N(C)C` (centres undefined): -9.77%; `CS(=O)(=O)c1cn[nH]c1C1CCCCN1C(=O)c1cnccn1` (centres undefined): -2.13%.

Consider `COc1ccccc1OCC(=O)NS(=O)(=O)c1ccc(Cl)s1`, for which the cytotoxicity at 10 µM is -4.93%.

Regarding `CN(c1ccc(C(C)(C)C)cc1)S(=O)(=O)c1cc(C(=O)O)cs1`, the cytotoxicity at 10 µM is -6.19%. For the compound `CC(=O)NCCNC(=O)CN1CCCC(Cn2cncn2)C1` (centres undefined), the cytotoxicity at 10 µM was -18.9%. Take `Nc1cc(CCC2CN(Cc3ccc4c(c3)OCCO4)CCO2)ccn1` (centres undefined): the cytotoxicity at 10 µM was 15.8%. As for `COc1ccc(CNC(=O)N2CCCN(CC3CCCCC3)CC2)cn1`, the cytotoxicity at 10 µM was -3.36%. On to `CCCS(=O)(=O)N1CC(=O)N(Cc2cccc(OC)c2OC)CC(O)C1` (centres undefined), for which the cytotoxicity at 10 µM is -12.9%.

For `O=C(c1ccc(NCc2cccc(F)c2)cc1)N1CCC(CO)CC1`, the cytotoxicity at 10 µM worked out at 6.21%. With `O=C(O)CCc1ccc(S(=O)(=O)Nc2cnn(CC(F)(F)F)c2)cc1`, the cytotoxicity at 10 µM is -7.52%.

For the compound `CCCn1nc(C(=O)NCCc2nnc3n2CCC3)ccc1=O`, the cytotoxicity at 10 µM was 3.38%. Take `CCN(CC)CCCNCc1cc2cc(C)ccc2[nH]c1=O`: the cytotoxicity at 10 µM was -1.55%. On to `CC(C)OC(=O)CN1N=C(C(=O)N2CCCC2)S(=O)(=O)c2ccccc21`, for which the cytotoxicity at 10 µM is -2.93%.

Consider `COc1cccc(CNCc2nc3ccccc3c(=O)[nH]2)c1`, for which the cytotoxicity at 10 µM is 1.26%. Consider `COc1ncccc1NC(=O)N(Cc1ccc(C(N)=O)cc1)C1CC1`, for which the cytotoxicity at 10 µM came to 6.66%. On to `CC1(NC(=O)Cc2csc(C(C)(C)C)n2)CCS(=O)(=O)C1` (centres undefined), for which the cytotoxicity at 10 µM is -4.17%. Consider `CCC(CO)N(Cc1ccco1)C(=O)c1ccccc1SC` (centres undefined), for which the cytotoxicity at 10 µM amounted to 6.41%. `CC(C)=CCn1ncc(N2CCCCC2)cc1=O`: the cytotoxicity at 10 µM was -9.48%. Take `CCOc1nnc(CN2CCC(c3nc4ccccc4[nH]3)CC2)s1`: the cytotoxicity at 10 µM is -1.36%. In the case of `CCc1nc(C)c(C2CC(=O)Nc3c2c(C(C)(C)C)nn3C)[nH]1` (centres undefined), the cytotoxicity at 10 µM stood at 2.63%.

`O=C(O)c1ccccc1-n1cnc(CN2CCCCCC2)c1`: the cytotoxicity at 10 µM is -8.94%. In the case of `Cc1cc(=O)[nH]c(NCCNC(=O)CN2CCCCCC2)n1`, the cytotoxicity at 10 µM stood at 3.28%.

`CN1CCN(Cc2cnc3n2CCN(C(=O)N2CCCC2)C3)CC1`: the cytotoxicity at 10 µM was -72.3%. Regarding `CNc1c(NCc2ccco2)c(=O)c1=O`, the cytotoxicity at 10 µM is -10.6%. On to `COc1c(CNCc2cccc(CN(C)C)c2)c(C)nn1C`, for which the cytotoxicity at 10 µM is -9.95%.

On to `CC(=O)Nc1nc(C(=O)NC(C)c2ccc(F)cc2)cs1` (centres undefined), for which the cytotoxicity at 10 µM is -0.168%.

As for `CC(C)[C@H](NS(C)(=O)=O)C(=O)NCc1cc(-c2ccccc2)nn1C`, the cytotoxicity at 10 µM is -7.88%. Next, `Cc1ccc(-c2ncc(C(=O)NCCNc3ncccn3)s2)c(C)c1`: -9.12%; `COc1c(CNCCC(=O)NC2CCCCC2)c(C(C)C)nn1C`: -10.4%. On to `O=C1NC2(CCN(C(=O)c3ccnnc3)CC2)CC1c1ccccc1` (centres undefined), for which the cytotoxicity at 10 µM is -113%. Regarding `CCCN(Cc1ccc(C#N)cc1)Cc1nnsc1Cl`, the cytotoxicity at 10 µM is -58.4%.

For the compound `NS(=O)(=O)CCN1CCOC(c2ccc(Cl)cc2)C1` (centres undefined), the cytotoxicity at 10 µM was -0.317%. Next, `CCN(CC)C(CNC(=O)c1ccc(S(=O)(=O)NC)cc1)c1ccco1` (centres undefined): -13.5%; `O=C(c1c[nH]c(=O)c(Cl)c1)N1C[C@H]2CC[C@@H](C1)N(Cc1ccccc1)C2`: -14.5%; `Cc1cnn(CC2CN(CC(=O)Nc3nccs3)CCO2)c1` (centres undefined): -7.51%. On to `CCC(C)(NCC(=O)OC)c1nccs1` (centres undefined), for which the cytotoxicity at 10 µM was -12.7%.

As to `CCCOC(C)Cn1ccc2[nH]c(=O)c(C#N)cc2c1=O` (centres undefined), the cytotoxicity at 10 µM was 7.39%. In the case of `CC(C)Cn1cc2nc(N)[nH]cc-2c1=O`, the cytotoxicity at 10 µM is 5.26%. In the case of `CCCC(=O)N1CCc2nc3cc(OC)c(OC)cc3c(=O)n2CC1`, the cytotoxicity at 10 µM is -13.2%. For the compound `CCN(CC1CCCN(CCc2cccc(OC)c2)C1)C(=O)CO` (centres undefined), the cytotoxicity at 10 µM turned out to be 9.34%. With `CCc1csc(C2CCCN(C(=O)COc3cc(C)on3)C2)n1` (centres undefined), the cytotoxicity at 10 µM was -9.71%. On to `Nc1nccc(C2CCN(CCO)C2)n1` (centres undefined), for which the cytotoxicity at 10 µM is 0.51%.

With `CCNC(=O)NC(C)c1nc(-c2ccc(Br)cc2)no1` (centres undefined), the cytotoxicity at 10 µM turned out to be 14.7%. For `CN1CCC(CNC(=O)c2cccc(NC(N)=O)c2)c2ccccc21` (centres undefined), the cytotoxicity at 10 µM worked out at 3.86%. Next, `CC1Oc2ccc(S(=O)(=O)NCCCn3ccnc3)cc2NC1=O` (centres undefined): 7.88%; `CS(=O)(=O)Cc1cccc(CNS(=O)(=O)c2ccc(F)c(F)c2)c1`: 1.33%.

Regarding `CN(C)C(=O)N1CC2(CCNCC2)c2cc(F)ccc21`, the cytotoxicity at 10 µM is -79.9%. Consider `c1cncc(CN2CCO[C@H]3[C@H](OCCN4CCCC4)CC[C@@H]32)c1`, for which the cytotoxicity at 10 µM was determined as 3.36%. Consider `Cc1cccc(C)c1CN1C(=O)CC2(CCSC2)C1=O` (centres undefined), for which the cytotoxicity at 10 µM is 14.9%.

As for `Cn1cc(C2CCCN2C(=O)Cn2c(=O)oc3ccccc32)cn1` (centres undefined), the cytotoxicity at 10 µM is 1.84%.

On to `c1cnnc(N2CCCC2CNc2ncnc3ccccc23)c1` (centres undefined), for which the cytotoxicity at 10 µM turned out to be 2.33%. In the case of `CCn1ccc2ccc(CN3CCCC3c3nc(C(C)C)no3)cc21` (centres undefined), the cytotoxicity at 10 µM amounted to 5.15%. On to `Cc1nnc2n1CCN(Cc1nc3ccccc3o1)C2`, for which the cytotoxicity at 10 µM is -6.48%. Next, `CCn1nc(C)c2nc(C(C)C)nc(N3CCC(O)CC3)c21`: 1.3%. As for `COc1cccn(CC(=O)N(C)CCSC)c1=O`, the cytotoxicity at 10 µM stood at 5.03%. Next, `CC(C)COC(C)C(=O)NCc1ccc(OC(C)C)nc1` (centres undefined): 2.12%. With `O=C(c1ccncc1)N1CCN(Cc2cccnc2)c2ncccc2C1`, the cytotoxicity at 10 µM was -1.16%. Turning to `CN(C)C(C(=O)N1CCN(CCn2cccc2)CC1)c1ccc(F)cc1` (centres undefined), the cytotoxicity at 10 µM is -14.9%. On to `CCN(Cc1noc(C2CC2)n1)C(=O)c1onc2ccccc12`, for which the cytotoxicity at 10 µM stood at 1.61%. Next, `c1coc(CN2CCc3onc(Cn4ccnc4)c3C2)c1`: 7.52%; `Cc1noc(C)c1CNC(=O)Nc1ccc(N2CCSCC2)cc1`: -1.61%; `Cc1ccc(-c2nc(CN(Cc3cccs3)CC3CCCO3)no2)cc1` (centres undefined): 0.561%.

As to `COc1c(NC(=O)C(C)CCOc2ccccc2)c(C)nn1C` (centres undefined), the cytotoxicity at 10 µM is 8.96%. As to `O=C(CSc1nnc[nH]1)NCc1cccs1`, the cytotoxicity at 10 µM stood at 0.284%. `CC(C)c1noc(CCC(=O)NCC2CCOC2)n1` (centres undefined): the cytotoxicity at 10 µM is 4.57%.

In the case of `CN1C(=O)CC2(CCN(S(=O)(=O)N(C)C)CC2)c2ccccc21`, the cytotoxicity at 10 µM was found to be 0.688%. Next, `O=C1NCCCC[C@@H]1NC(=O)C1(N2CCCCC2)Cc2ccccc2C1`: -4.3%; `CCc1ccccc1CNC(=O)CCc1cnn(C)c1`: -3.09%; `CCc1ccc(S(=O)(=O)Nc2c(C)cccc2C(=O)O)s1`: -15.9%. With `O=C(CC1CCCO1)NCCc1ccccc1Br` (centres undefined), the cytotoxicity at 10 µM was 5.63%.

As to `Cc1ccccc1CCNC(=O)CN1CCCC(Cn2cncn2)C1` (centres undefined), the cytotoxicity at 10 µM was -5.04%. For the compound `O=C(O)c1c(Cl)ncn1-c1ccccc1`, the cytotoxicity at 10 µM is -2.34%.

For the compound `COCCN1CC[C@H](O)[C@@H]1Cc1ccccc1`, the cytotoxicity at 10 µM was -10%. With `O=C(N1CCCC1)N1CCCC(c2nccn2Cc2ccncc2)C1` (centres undefined), the cytotoxicity at 10 µM was 8.2%.

Turning to `O=C1CC2(CCCC2)CC(=O)N1Cc1nccs1`, the cytotoxicity at 10 µM turned out to be 3.16%. With `CC(O)CN1CCN(C(=O)c2sccc2C2CC2)CC1` (centres undefined), the cytotoxicity at 10 µM came out at 1.83%. Consider `Cc1nn(C(C)C)c(C)c1S(=O)(=O)Nc1ccc(C(=O)O)c(Cl)c1`, for which the cytotoxicity at 10 µM is -9.5%. As for `CCc1c(C(=O)NC2CCS(=O)(=O)C2)cnn1-c1ccc(C)cc1` (centres undefined), the cytotoxicity at 10 µM was -5.94%.

In the case of `O=C(O)C1(n2cccn2)CCN(Cc2nc(-c3ccccc3)no2)CC1`, the cytotoxicity at 10 µM came out at 6.74%. `O=C(NCCO)c1sc2ncccc2c1C1CNCCO1` (centres undefined): the cytotoxicity at 10 µM amounted to 11.2%. Regarding `Cc1ccsc1[C@@H]1CCN(C(=O)CCc2cc(O)no2)C[C@H]1O`, the cytotoxicity at 10 µM is -4.73%.

For `CCOc1cc(C)c(-c2cc(N)[nH]n2)cc1OCC`, the cytotoxicity at 10 µM was -7.27%. For the compound `O=C1N(CCCc2ccccc2)CCCC1(O)CNCc1ccccc1` (centres undefined), the cytotoxicity at 10 µM stood at 10.4%. Next, `O=S(=O)(c1c(Cl)nc2sccn12)N1CCCC2(CCNC2)C1` (centres undefined): 8.64%; `CN(CCN1CCOCC1)C(=O)CCc1ccc(C(F)(F)F)cc1`: -1.3%; `CCC(CC)NC(=O)c1cncc(Br)c1`: -0.211%. As for `CCN(Cc1nc2c(cnn2C)c(=O)[nH]1)c1ccccc1C`, the cytotoxicity at 10 µM was determined as 2.78%.

For `CN(C)C[C@@H]1CN(C(=O)c2cc(S(N)(=O)=O)ccc2F)C[C@@H]1CO`, the cytotoxicity at 10 µM turned out to be 4.83%. Next, `O=C(NCc1cn2c(n1)CN(Cc1ccccn1)CC2)C1CCC1`: 7.49%; `O[C@@H]1C[C@H]2CN(Cc3ccsc3)[C@@H](Cc3ccccc3)CN2C1`: -2.13%. Next, `O=C(NCCO)NC(c1ccccc1)c1ccc2c(c1)CCCO2` (centres undefined): 2.73%.
